Activity calls are given as the source filed them. The calls are words filed in the database; no cut-off is given here.
Assays:
[1] = target: T1, Amyloid beta-binding alcohol dehydrogenase (Homo sapiens, UniProt Q2L8D9); test: Inhibition of ABAD (unknown origin) by spectrophotometric assay
[2] = target: T1, Amyloid beta-binding alcohol dehydrogenase; test: Inhibition of ABAD (unknown origin) assessed as residual activity at 100 uM using acetoacetyl-CoA in presence of NADH by spectrophotometric assay relative to control
Summary of the method: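 Recombinant ABAD at 0.5 µg/mL with NADH 250 µM and acetoacetyl-CoA 120 µM; compound at 100 µM in 1% DMSO, controls with matching DMSO. Buffer 10 mM HEPES, 0.5% gelatin, pH 7.4 at 37°C. NADH consumption read as falling absorbance at 340 nm; reported as % remaining activity ± SEM from two biological repeats, each with three technical repeats.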

[3] = Cytotoxicity against CHOK1 cells assessed as reduction in cell viability after 24 hrs by MTT assay; format: cell-based, Cricetulus griseus; settings: chinese hamster, CHO-K1 cells; read-out: LC50
Summary of the method: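 CHO-K1 cells grown as ECACC recommends, seeded 8000 per well; compounds from DMSO stocks diluted in F-12 with 10% FBS and 1% pen/strep (final DMSO at most 0.5%), exposed 24 h. Medium then replaced with 10 µM MTT for about 3 h, formazan dissolved in DMSO, absorbance read at 570 nm (650 nm reference). LC50 from control-subtracted triplicates by four-parameter regression; mean ± SEM of 3 independent runs.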

[4] = Lipophilicity of the compound assessed as capacity factor at pH 3.5 by HPLC analysis; format: physicochemical; settings: buffer
Summary of the method: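 Capacity factor k from gradient HPLC on reversed-phase C18 in acid polar organic mode, pH ~3.5.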

[5] = Quenching activity of the compound assessed as reduction in resorufin fluorescence; format: functional
Summary of the method: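 Resorufin at 1 µM and 10 µM measured for fluorescence in the presence of compound at 50 µM.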

[6] = target: T2, Amine oxidase [flavin-containing] B (Homo sapiens, UniProt P27338); test: Inhibition of human membrane bound MAO-B expressed in insect cell membranes assessed as reduction in conversion of kynuramine to 4-hydroxyquinoline by spectrophotometric assay; settings: read-out: IC50
T2 sequence (P27338 whole entry): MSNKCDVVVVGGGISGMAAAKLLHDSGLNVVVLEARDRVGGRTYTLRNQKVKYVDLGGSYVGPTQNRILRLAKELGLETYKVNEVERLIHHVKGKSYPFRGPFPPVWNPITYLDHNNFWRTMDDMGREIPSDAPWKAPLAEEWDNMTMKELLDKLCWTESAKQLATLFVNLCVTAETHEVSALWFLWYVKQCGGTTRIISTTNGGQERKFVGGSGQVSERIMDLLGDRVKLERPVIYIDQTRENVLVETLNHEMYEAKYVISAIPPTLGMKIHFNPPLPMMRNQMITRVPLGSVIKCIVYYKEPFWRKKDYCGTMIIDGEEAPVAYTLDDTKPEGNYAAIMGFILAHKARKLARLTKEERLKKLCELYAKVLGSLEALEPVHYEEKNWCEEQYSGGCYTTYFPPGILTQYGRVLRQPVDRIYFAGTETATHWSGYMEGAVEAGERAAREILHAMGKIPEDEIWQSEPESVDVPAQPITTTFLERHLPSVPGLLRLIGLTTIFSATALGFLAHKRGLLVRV
Summary of the method: (§1)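 Human MAO-A or MAO-B expressed in insect cell membranes, diluted 1/4000 (A) or 1/2000 (B). Kynuramine at 2×KM: 60 µM for MAO-A, 30 µM for MAO-B. Assay in 50 mM potassium phosphate pH 7.5, 30°C, 1% DMSO, absorbance at 314 nm. Inhibitor varied over 4 orders of magnitude, up to 100 µM. Linear rates from 8-10 assays fitted by 3-parameter regression with bottom fixed at zero; IC50 ± SE of estimate.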

[7] = target: T3, Amine oxidase [flavin-containing] A (Homo sapiens, UniProt P21397); test: Inhibition of human purified MAO-A expressed in insect cell membranes assessed as reduction in conversion of kynuramine to 4-hydroxyquinoline by spectrophotometric assay; settings: read-out: IC50
T3 sequence (P21397 whole entry): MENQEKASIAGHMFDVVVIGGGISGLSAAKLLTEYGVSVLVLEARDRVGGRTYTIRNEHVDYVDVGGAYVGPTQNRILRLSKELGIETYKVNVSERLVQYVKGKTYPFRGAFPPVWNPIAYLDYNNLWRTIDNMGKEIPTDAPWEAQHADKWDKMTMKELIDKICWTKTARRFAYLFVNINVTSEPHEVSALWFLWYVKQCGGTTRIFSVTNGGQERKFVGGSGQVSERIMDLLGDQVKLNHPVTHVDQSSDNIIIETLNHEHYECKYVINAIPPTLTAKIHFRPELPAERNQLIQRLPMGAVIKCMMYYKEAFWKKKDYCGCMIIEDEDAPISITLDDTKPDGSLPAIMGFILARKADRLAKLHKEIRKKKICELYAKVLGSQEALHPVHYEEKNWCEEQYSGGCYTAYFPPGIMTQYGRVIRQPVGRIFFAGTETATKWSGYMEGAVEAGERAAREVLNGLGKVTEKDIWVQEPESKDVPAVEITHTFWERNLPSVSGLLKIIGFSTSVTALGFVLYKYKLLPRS

[8] = target: T4, peroxidase (horseradish peroxidase) (Raphanus sativus, UniProt K7N5L9); test: Inhibition of horse radish peroxidase assessed as residual activity at 5 uM by amplex red dye based fluorescence assay; settings: horseradish peroxidase (isolated enzyme), probe Amplex Red, read-out: Activity
T4 sequence (K7N5L9 whole entry): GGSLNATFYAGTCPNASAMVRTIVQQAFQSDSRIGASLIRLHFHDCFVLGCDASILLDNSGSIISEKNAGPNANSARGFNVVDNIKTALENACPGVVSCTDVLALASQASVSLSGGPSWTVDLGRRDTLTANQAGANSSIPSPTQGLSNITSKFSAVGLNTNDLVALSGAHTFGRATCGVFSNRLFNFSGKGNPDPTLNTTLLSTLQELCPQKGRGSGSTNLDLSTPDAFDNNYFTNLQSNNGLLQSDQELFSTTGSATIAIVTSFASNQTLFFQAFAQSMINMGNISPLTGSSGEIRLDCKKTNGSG
Summary of the method: (§2)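 HRP (0.02 U/mL) given H2O2 20 µM directly as substrate plus Ampliflu Red 20 µM in 50 mM potassium phosphate pH 7.4. Compound at 50 or 5 µM, 1% DMSO; controls DMSO only. Resorufin fluorescence read at ex 535/em 595 nm, 30°C, as remaining HRP activity.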

[9] = target: T3, Amine oxidase [flavin-containing] A; test: Inhibition of human membrane bound MAO-A expressed in insect cell membranes assessed as reduction in conversion of kynuramine to 4-hydroxyquinoline by spectrophotometric assay; settings: read-out: IC50
Summary of the method: as §1

[10] = target: T4, peroxidase (horseradish peroxidase); test: Inhibition of horse radish peroxidase assessed as residual activity at 50 uM by amplex red dye based fluorescence assay; settings: horseradish peroxidase (isolated enzyme), probe Amplex Red, read-out: Activity
Summary of the method: as §2

[11] = Solubility of the compound at 100 uM; format: physicochemical
Summary of the method: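 Compounds checked for solubility in assay buffer at 100 µM.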

Peroxidase = Peroxidase (Raphanus sativus, UniProt K7N5L9); test: Inhibition of horse radish peroxidase assessed as residual activity by amplex red dye based fluorescence assay
Peroxidase, sequence (K7N5L9 whole entry): as above
Summary of the method: as §2

IC50 [1] [µM] | Compound | Activity [2] [%] | CC50 at 24 h [3] [µM] | K [4] | Activity [5] | IC50 [6] [µM] | IC50 [7] [µM] | activity at 5 µM [8] [%] | IC50 [9] [µM] | activity at 50 µM [10] [%] | solubility [11] | IC50 (Peroxidase) [µM]
0.092 | O=C(C(c1ccccc1)n1cnc2[nH]ncc2c1=S)N1CCCCCC1 (configuration not stated) |  |  |  |  |  |  |  |  |  |  | 
 | Oc1ccc(NC(=S)Nc2ccc3[nH]ccc3c2)cc1Cl | 49.1 | 447 | 3.76 | inactive | 8.6 | 58 | 39.9 | 58 | 26.4 | Soluble | 1.01

Reference: ChEMBL document CHEMBL4177525, “Synthesis and evaluation of frentizole-based indolyl thiourea analogues as MAO/ABAD inhibitors for Alzheimer's disease treatment” (Bioorg Med Chem, 2017)
